From ChEMBL document CHEMBL1140408 (J Med Chem, 2005)

How the values were obtained:
[1] = target: T1, Transient receptor potential cation channel subfamily V member 1 (Rattus norvegicus, UniProt O35433); experiment: Inhibitory effect on capsaicin (0.5 uM)-induced calcium uptake in rat DRG neurons upon incubation at RT for 10 minutes
Summary of the method: (§1)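 Neonatal Sprague–Dawley rat DRG neurons, dissociated with collagenase/trypsin and cultured 3 days with 200 ng/mL NGF (cytosine arabinoside for the first 2 days), were washed in Ca/Mg-free HBSS with 10 mM HEPES at pH 7.4. They were then given 45Ca2+ (10 µCi/mL), 0.5 µM capsaicin and compound for 10 min at room temperature, SDS-lysed and scintillation-counted.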

[2] = target: T2, Transient receptor potential cation channel subfamily V member 1 (Homo sapiens, UniProt Q8NER1); experiment: Concentration required to inhibit [3H]RTX radioligand binding towards transient receptor potential cation channel (subfamily V, member 1) expressed in chinese hamster ovary cells; type: cell-based, CHO
[3] = target: T2, Transient receptor potential cation channel subfamily V member 1; experiment: Concentration required to antagonized capsaicin-induced calcium uptake at the transient receptor potential cation channel (subfamily V member 1) expressed in chinese hamster ovary cells; type: cell-based, CHO
[4] = target: T1, Transient receptor potential cation channel subfamily V member 1; experiment: Inhibitory effect on capsaicin (0.5 uM)-induced calcium uptake in rat DRG neurons upon incubation at RT for 10 minutes; NE=Not effective; summary of the method: as §1
[5] = target: T1, Transient receptor potential cation channel subfamily V member 1; experiment: Inhibitory effect on capsaicin (0.5 uM)-induced calcium uptake in rat DRG neurons upon incubation at RT for 10 minutes; NE = Not effective; summary of the method: as §1

T1 sequence (O35433 whole entry): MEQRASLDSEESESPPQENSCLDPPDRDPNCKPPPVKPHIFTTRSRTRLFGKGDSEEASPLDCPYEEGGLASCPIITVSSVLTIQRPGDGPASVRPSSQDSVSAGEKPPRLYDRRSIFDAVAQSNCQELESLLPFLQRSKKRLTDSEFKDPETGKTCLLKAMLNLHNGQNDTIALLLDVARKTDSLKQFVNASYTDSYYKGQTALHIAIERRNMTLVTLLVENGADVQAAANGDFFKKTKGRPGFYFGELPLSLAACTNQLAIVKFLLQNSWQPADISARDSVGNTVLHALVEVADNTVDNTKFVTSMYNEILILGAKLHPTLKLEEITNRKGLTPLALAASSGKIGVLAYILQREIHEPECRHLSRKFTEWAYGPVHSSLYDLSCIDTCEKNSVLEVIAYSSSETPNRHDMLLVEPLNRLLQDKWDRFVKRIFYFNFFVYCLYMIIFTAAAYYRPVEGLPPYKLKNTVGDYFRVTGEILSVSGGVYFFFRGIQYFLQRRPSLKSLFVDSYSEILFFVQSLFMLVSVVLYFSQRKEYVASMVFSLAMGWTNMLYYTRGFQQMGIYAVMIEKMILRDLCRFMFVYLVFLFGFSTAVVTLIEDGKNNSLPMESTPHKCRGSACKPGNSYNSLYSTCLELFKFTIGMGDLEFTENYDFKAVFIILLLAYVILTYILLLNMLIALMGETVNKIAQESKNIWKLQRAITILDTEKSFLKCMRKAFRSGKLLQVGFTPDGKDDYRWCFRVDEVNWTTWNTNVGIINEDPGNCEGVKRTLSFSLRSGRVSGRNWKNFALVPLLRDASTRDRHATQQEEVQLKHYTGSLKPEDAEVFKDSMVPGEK
T2 sequence (Q8NER1 whole entry): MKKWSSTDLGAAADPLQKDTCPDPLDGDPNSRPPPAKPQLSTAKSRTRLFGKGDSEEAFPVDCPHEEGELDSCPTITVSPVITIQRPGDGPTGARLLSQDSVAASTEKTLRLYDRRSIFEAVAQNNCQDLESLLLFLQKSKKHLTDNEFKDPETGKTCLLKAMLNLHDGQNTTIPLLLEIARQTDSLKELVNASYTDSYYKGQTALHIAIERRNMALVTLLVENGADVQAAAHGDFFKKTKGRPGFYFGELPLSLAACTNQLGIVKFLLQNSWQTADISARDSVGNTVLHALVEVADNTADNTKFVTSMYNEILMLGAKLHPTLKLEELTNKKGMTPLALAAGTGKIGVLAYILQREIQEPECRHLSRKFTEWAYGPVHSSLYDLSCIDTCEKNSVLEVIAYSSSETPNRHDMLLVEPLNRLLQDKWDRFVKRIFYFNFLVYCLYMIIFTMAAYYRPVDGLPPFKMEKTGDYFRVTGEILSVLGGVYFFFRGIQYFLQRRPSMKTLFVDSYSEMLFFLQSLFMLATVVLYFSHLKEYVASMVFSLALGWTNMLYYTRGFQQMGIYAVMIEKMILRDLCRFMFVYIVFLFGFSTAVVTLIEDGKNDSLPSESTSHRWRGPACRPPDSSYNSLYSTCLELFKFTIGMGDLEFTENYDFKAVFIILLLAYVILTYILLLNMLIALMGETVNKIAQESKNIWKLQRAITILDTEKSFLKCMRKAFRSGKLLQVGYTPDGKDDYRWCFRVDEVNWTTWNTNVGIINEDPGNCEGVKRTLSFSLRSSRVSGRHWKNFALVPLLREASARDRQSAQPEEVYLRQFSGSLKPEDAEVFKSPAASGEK

| SMILES | IC50 [1] | further results |
| --- | --- | --- |
| Cc1ccccc1C/N=C(\S)NCc1ccc(NS(C)(=O)=O)c(F)c1 | 670 nM |  |
| CCOC(=O)Nc1ccc(C/N=C(\S)NCc2ccc(C(C)(C)C)cc2)cc1F | > 30000 nM |  |
| CC(C)(C)c1ccc(CNC(=S)NCc2ccc(NS(C)(=O)=O)c([N+](=O)[O-])c2)cc1 | 71 nM |  |
| Cc1ccc(C/N=C(\S)NCc2ccc(NS(C)(=O)=O)c(F)c2)cc1 | 1500 nM |  |
| CC(C)c1ccc(C/N=C(\S)NCc2ccc(NS(C)(=O)=O)c(F)c2)cc1 | 520 nM |  |
| CC(C)(C)NC(=S)NCc1ccc(NS(C)(=O)=O)c(F)c1 | > 30000 nM |  |
| CC(C)(C)c1ccc(C/N=C(\S)NCc2ccc(NS(C)(=O)=O)c(C#N)c2)cc1 | 5900 nM |  |
| CC(C)(C)c1ccc(C/N=C(\S)NCc2ccc(NS(C)(=O)=O)c(Br)c2)cc1 | 80 nM |  |
| CC(C)(C)c1ccc(CNC(=S)NCc2ccc(NS(C)(=O)=O)c(F)c2)cc1 |  | IC50 [2]: 54 nM; EC50 [3]: 8 nM |
| CC(C)(C)c1ccc(CNC(=S)NCc2ccc3nn[nH]c3c2)cc1 | 50 nM |  |
| CS(=O)(=O)Nc1ccc(C/N=C(\S)Nc2c3ccccc3cc3ccccc23)cc1F | 1100 nM |  |
| CS(=O)(=O)Nc1ccc(CNC(=S)NCc2ccc(-c3ccccc3)cc2)cc1F | > 30000 nM |  |
| COC(=O)CNc1ccc(CNC(=S)NCc2ccc(C(C)(C)C)cc2)cc1F | 3600 nM |  |
| CC(C)(C)c1ccccc1C/N=C(\S)NCc1ccc(NS(C)(=O)=O)c(F)c1 |  | IC50 [4]: Not Active |
| CCOC(=O)N/C(=N\Cc1ccc(NS(C)(=O)=O)c(F)c1)NCc1ccc(C(C)(C)C)cc1 | 6200 nM |  |
| CS(=O)(=O)Nc1ccc(C/N=C(\S)NCc2ccc(Br)cc2)cc1F | 570 nM |  |
| CONC(=O)c1cc(C/N=C(\S)NCc2ccc(C(C)(C)C)cc2)ccc1NS(C)(=O)=O | > 30000 nM |  |
| CCc1ccc(C/N=C(\S)NCc2ccc(NS(C)(=O)=O)c(F)c2)cc1 | 1100 nM |  |
| CC(C)(C)c1ccc(C/N=C(\S)NCc2ccc3c(c2)OCO3)cc1 |  | IC50 [5]: Not Active |
| CCCCc1ccc(CNC(=S)NCc2ccc(NS(C)(=O)=O)c(F)c2)cc1 | 470 nM |  |
| CC(C)OC(=O)c1cc(C/N=C(\S)NCc2ccc(C(C)(C)C)cc2)ccc1NS(C)(=O)=O | > 30000 nM |  |

| SMILES | IC50 [1] | further results |
| --- | --- | --- |
| CC(C)(C)c1cc(CNC(=S)NCc2ccc(NS(C)(=O)=O)c(F)c2)cc(C(C)(C)C)c1 | 200 nM |  |
| COCC(=O)Nc1ccc(CNC(=S)NCc2ccc(C(C)(C)C)cc2)cc1F | 10900 nM |  |
| COC(=O)Nc1ccc(C/N=C(\S)NCc2ccc(C(C)(C)C)cc2)cc1F |  | IC50 [4]: Not Active |
| CCOC(=O)CNc1ccc(CNC(=S)NCc2ccc(C(C)(C)C)cc2)cc1F | > 30000 nM |  |
| CC(C)(C)c1ccc(CNC(=S)NCc2ccc(NC(=O)C(F)(F)F)c(F)c2)cc1 | > 30000 nM |  |
| CC(C)(C)c1ccc(N/C(S)=N/Cc2ccc(NS(C)(=O)=O)c(F)c2)cc1 | 1600 nM |  |
| CC(C)(C)c1ccc(C/N=C(\S)NCc2ccc(NS(C)(=O)=O)c(C(=O)NO)c2)cc1 | > 30000 nM |  |
| CS(=O)(=O)Nc1ccc(CN=C(S)NCc2cccc3ccccc23)cc1F | 2600 nM |  |
| CC(C)(C)c1ccc(CCNC(=S)NCc2ccc(NS(C)(=O)=O)c(F)c2)cc1 | 370 nM |  |
| CS(=O)(=O)Nc1ccc(C/N=C(\S)NC(c2ccccc2)c2ccccc2)cc1F | 2500 nM |  |
| CC(C)(C)c1ccc(CNC(=S)NCc2ccc3[nH]ccc3c2)cc1 | 1800 nM |  |
| CC(C)(C)c1ccc(C/N=C(\NC#N)NCc2ccc(NS(C)(=O)=O)c(F)c2)cc1 | 730 nM |  |
| CC(C)(C)c1ccc(C(C)(C)/N=C(\S)NCc2ccc(NS(C)(=O)=O)c(F)c2)cc1 | > 30000 nM |  |
| Cc1cccc(CNC(=S)NCc2ccc(NS(C)(=O)=O)c(F)c2)c1 | 1300 nM |  |
| CC(C)(C)c1ccc(CNC(=S)NCc2ccc3nc[nH]c3c2)cc1 | 790 nM |  |
| CC(C)(C)c1ccc(CCC/N=C(\S)NCc2ccc(NS(C)(=O)=O)c(F)c2)cc1 | 2000 nM |  |
| CC(C)(C)c1ccc(CNC(=S)NCc2ccc(NS(C)(=O)=O)c(I)c2)cc1 | 41 nM |  |
| CC(C)(C)c1ccc(C/N=C(\S)NCc2ccc(NCC(=O)O)c(F)c2)cc1 |  | IC50 [5]: Not Active |
| CCCc1ccc(CNC(=S)NCc2ccc(NS(C)(=O)=O)c(F)c2)cc1 | 460 nM |  |
| CS(=O)(=O)Nc1ccc(C/N=C(\S)NCc2ccc(I)cc2)cc1F | 630 nM |  |
| CC(C)(C)c1ccc(C/N=C(\S)NCc2ccc(N)c(F)c2)cc1 |  | IC50 [4]: Not Active |
